Measurements from ChEMBL document CHEMBL1130244, “Boron-containing polyamines as DNA targeting agents for neutron capture therapy of brain tumors: synthesis and biological evaluation” (J Med Chem, 1997).

How the values were obtained:
Rattus norvegicus = species: Rattus norvegicus; assay: In vitro uptake of compound by F98 glioma cells was determined by measuring cellular boron content using direct current plasma atomic emission spectroscopy (DCP-AES) after 24 hr incubation
[1] = Actual boron concentration in media was determined by using direct current plasma atomic emission spectroscopy (DCP-AES) after 24 hr incubation
[2] = Concentration required to produce a 50% reduction in the uptake of [3H]TdR, by F98 glioma cells; format: functional; conditions: Rattus norvegicus, F98, 24 h
In short: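 F98 rat glioma cells, 10 000/well, grown overnight at 37 °C in DMEM with 10% FBS, then 24 h with polyamine at 1–100 μM (0.1–10 μg/mL boron); medium replaced with compound-free medium, pulsed with 0.1 μCi [3H]TdR per well for 18–24 h, then harvested and counted. Six replicates per concentration; IC50 from cpm as % of untreated controls.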

Nucleic Acid = assay: Binding of compound to calf thymus DNA was determined by an ethidium bromide displacement assay; format: nucleic-acid assay, Bos taurus

| SMILES | Concentration (Rattus norvegicus) | Cmedia [1] | IC50 [2] [µM] | IC50 (Nucleic Acid) [µM] |
| --- | --- | --- | --- | --- |
| N[C@@H](Cc1ccc(B(O)O)cc1)C(=O)O | 81 µg of B g-1 | 50 ug of B/ml |  |  |
| CCNCCCNCCCCNCCCNCC [BIS(ETHYL)SPERMINE] |  |  | > 100 |  |
| NCCCCNCCCN [SPERMIDINE] |  |  | > 100 | 175 |
| NCCCNCCCCNCCCN [SPERMINE] |  |  | > 100 | 17 |
